Rows were chosen to be rich in hits. Some 3% of all compounds tested hit in one or more screens of this group.
SENP6 block – blocks the human protease SENP6. inhibition, % at 10 µM. AID 2599. hit rate 1.8% among 330,000. Recombinant SENP6 catalytic domain, aminoluciferin luminescence;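 active = inhibition above about 50% at the single tested dose, limit read from the data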;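 note: plate controls were DMSO wells with enzyme for no effect and DMSO wells lacking enzyme for full effect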
Apaf1 inhib – blocks human Apaf-1 apoptosome activity | O14727 | reconstituted apoptosome caspase-3 activity, DEVD-Rh110 fluorescence | inhibition, % at 20 µM | hit rate 0.71% among 330,000 | AID 489030; active = inhibition of at least 40% at 20 µM;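 note: plate controls were DMSO wells for no effect and DEVD-CHO caspase inhibitor wells for full effect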
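Material: reconstituted apoptosome with Apaf-1, cytochrome c, caspase-9, procaspase-3, dATP. Technique: Rh110 fluorescence intensity. Buffer or medium: pH 7.5 Hepes buffer with CHAPS, BSA, DTT. Times: 30 min plus 50 min, RT.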
SENP8 block-1 – SENP8 (human) protease inhibition. Q96LD8. recombinant SENP8, Nedd8 substrate fluorescence. inhibition, % at 20 µM. hit rate 0.64% among 360,000; in the data active = inhibition mostly above about 40%, no sharp cut-off; inactive = mostly below about 27%
UBC13 inh – human UBC13 polyubiquitination inhibition | P61088 | UBC13 polyubiquitin chain formation, TR-FRET | inhibition, % at 20 µM | hit rate 0.47% among 330,000; in the data active = inhibition above about 45%, passing the limit was not always enough
SENP7 inh – SENP7 protease inhibition; hit rate 1.5% among 330,000; recombinant SENP7, Z-RLRGG-aminoluciferin luminescence, 40 min; inhibition, % at 5 µM; Q9BQF6;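 active = inhibition above about 50% at the single test dose, limit read from the data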;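 note: plate controls were DMSO with enzyme for no effect and no enzyme buffer wells for full effect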
Target sequence (Q9BQF6 706-1050 limits assumed): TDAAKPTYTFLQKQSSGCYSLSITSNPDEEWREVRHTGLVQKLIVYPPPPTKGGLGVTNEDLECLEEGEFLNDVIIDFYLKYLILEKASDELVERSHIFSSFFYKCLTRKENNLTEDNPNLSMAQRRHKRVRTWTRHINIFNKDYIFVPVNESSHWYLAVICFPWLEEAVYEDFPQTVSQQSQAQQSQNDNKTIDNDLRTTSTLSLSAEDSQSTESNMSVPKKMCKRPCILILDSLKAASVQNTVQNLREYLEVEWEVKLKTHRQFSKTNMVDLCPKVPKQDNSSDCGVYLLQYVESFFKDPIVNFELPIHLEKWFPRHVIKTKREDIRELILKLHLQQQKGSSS
SENP8 block-2 – SENP8 protease inhibition. hit rate 1.2% among 330,000. purified SENP8, Z-RLRGG-aminoluciferin cleavage, luminescence. Q96LD8. inhibition, % at 10 µM; in the data active = inhibition above about 50%
SENP8 conf – human SENP8 inhibition, confirmed; shares compounds with SENP7 inh; Recombinant SENP8, Z-RLRGG-aminoluciferin luminescence, 60 min; inhibition, % at 12.5 µM; hit rate 40% among 6,200; AID 488912;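 active = mean inhibition across replicates above about 50%, limit read from the data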
SENP6 confirm – human SENP6 inhibition, confirmed; recombinant SENP6, Z-RLRGG-aminoluciferin luminescence; inhibition, % at 12.5 µM; hit rate 58% among 6,200; shares compounds with SENP7 inh
SENP7 conf – confirmation of human SENP7 protease inhibitors | shares compounds with SENP7 inh | recombinant SENP7, Z-RLRGG-aminoluciferin luminescence, 40 min | inhibition, % at 12.5 µM | hit rate 69% among 6,200
Casp3 select – caspase-3 inhibition (SENP selectivity assay). AID 488918. shares compounds with SENP7 inh. inhibition, % at 12.5 µM. purified caspase-3, Z-DEVD-aminoluciferin luminescence, 60 min. hit rate 60% among 6,200;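 active = mean inhibition above about 50%, limit read from the data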;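 note: plate controls were enzyme with DMSO for no effect and wells without caspase-3 for full effect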
Target sequence (P42574 28-227 limits assumed): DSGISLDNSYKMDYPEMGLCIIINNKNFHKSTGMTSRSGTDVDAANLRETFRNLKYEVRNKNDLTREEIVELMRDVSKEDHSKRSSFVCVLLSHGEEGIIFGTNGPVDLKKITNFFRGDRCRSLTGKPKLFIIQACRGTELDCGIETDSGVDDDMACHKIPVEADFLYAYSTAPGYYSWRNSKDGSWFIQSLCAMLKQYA
SENP luc ctr – counter-screen for SENP inhibitors: luminescence interference | shares compounds with SENP7 inh | hit rate 39% among 6,200 | AID 488919 | inhibition, % at 12.5 µM | Pre-incubated SENP8/Z-RLRGG-aminoluciferin, luciferase luminescence interference;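 active = mean inhibition above about 50% when retested at one dose, limit read from the data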;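 note: plate controls were DMSO wells with completed reaction for no effect and substrate without enzyme for full effect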
Active calls of the source: *; i = inactive; . = no result given.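 Rule for the calls, unless noted: active = mean inhibition above about 50% in the one-dose retest (limit read from the data); inactive = the rest.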

SMILES	SENP6 block	Apaf1 inhib	SENP8 block-1	UBC13 inh	SENP7 inh	SENP8 block-2	SENP8 conf	SENP6 confirm	SENP7 conf	Casp3 select	SENP luc ctr
O=C1c2ccccc2COc2ccc(O)cc21	-17	13	19	-2	-16	-14	.	.	.	.	.
Cc1cc(C)cc(-n2ncc3c2CCCC3NC(=O)c2ccccc2)c1 (centres undefined)	.	.	16	.	.	.	.	.	.	.	.
COc1ccc2oc(=O)c(-c3csc(Nc4ccc(O)cc4)n3)cc2c1	3	11	-9	6	0	-2	.	.	.	.	.
Cc1ccccc1-c1noc(-c2ccccc2C(=O)N2CCCC2)n1	-1	1	14	3	1	-1	.	.	.	.	.
O=C1c2ccccc2[C@@H]2C[C@@H](O)[C@H](Nc3cccc(Cl)n3)CCN12	.	6	8	.	-3	.	.	.	.	.	.
COC(=O)c1ccc(NC(=O)Nc2cccc(F)c2)cc1	88*	1	4	12	90*	79*	75*	75*	96*	69*	9
CC(C)(C)OC(=O)N[C@@H](Cc1ccccc1)C(=O)NCC1CCC(C(=O)O)CC1 (some centres undefined)	1	1	19	8	8	-3	.	.	.	.	.
O=C(Nc1nc2ccsc2c(=O)s1)c1ccc(F)cc1Cl	89*	-10	-104	-6	98*	86*	44	52*	45	52*	4
Cc1ccc(/C=C2\SC(=S)N(CCCC(=O)Nc3cccnc3)C2=O)cc1	58*	20	18	-5	61*	52*	0	1	2	11	15
O=C(NC1=NCCS1)C1COc2ccccc2O1 (centres undefined)	82*	-4	21	6	85*	64*	77*	76*	95*	94*	85*
CC(=O)c1c(CC(=O)O)[nH]n(-c2nc3ccccc3s2)c1=O	84*	-8	-6	27	88*	87*	86*	83*	97*	95*	83*
COc1ccc(OCCC(=O)OCC(=O)NCCc2ccccc2)cc1	-20	-4	14	3	6	-9	.	.	.	.	.
COc1ccc(CC(=O)Nc2ccc(OC)nc2)cc1	13	2	4	-2	4	1	.	.	.	.	.
CCOC(=O)/C=C/c1ccc2oc3ccccc3c(=O)c2c1	94*	8	-30	-6	92*	83*	-1	4	60*	3	2
COc1ccc(CCNC(=O)c2cccc(S(=O)(=O)N3CCCCCC3)c2)cc1	2	14	9	-1	-1	8	.	.	.	.	.
COc1cc(-c2[nH]ncc2CN2CCN(Cc3cccs3)CC2)cc(OC)c1OC	-12	4	5	-16	3	-4	.	.	.	.	.
COC(CNC(=O)c1ccc(CS(=O)(=O)c2ccc(Br)cc2)o1)OC	0	5	10	2	10	6	.	.	.	.	.
O=C(NNC(=O)c1ccc(NC(=O)c2ccccc2)cc1)c1ccccc1	9	-1	0	2	-8	2	.	.	.	.	.
COc1nc(N)c(C#N)c(-c2ccc(N(C)CCC#N)cc2)c1C#N	7	-17	-428	29	-2	2	.	.	.	.	.
COc1ccc2c(c1OC)C(=O)OC2Nc1nc(-c2ccc(-c3ccccc3)cc2)cs1 (centres undefined)	83*	2	-308	2	63*	69*	51*	49	56*	38	74*
COc1ccc(OC)c(NC(=O)CCC(=O)Oc2ccc(C)cc2)c1	4	-8	8	8	1	-4	.	.	.	.	.
CCOC(=O)c1ccc(NC(=O)N2CCc3ccccc3C2)cc1	10	7	-2	-16	5	13	.	.	.	.	.
c1ccc(-c2nc3ccccc3s2)nc1	90*	0	-14	-10	79*	76*	47	89*	99*	89*	36
COc1cccc(C(=O)Nc2cc(NC(=O)c3cccs3)ccc2C)c1OC	17	5	9	-8	-8	9	.	.	.	.	.
O=[N+]([O-])c1ccc(/C=N/Nc2ncccc2[N+](=O)[O-])s1	41	-5	33	-111	91*	27	23	22	19	35	6
SMILES	SENP6 block	Apaf1 inhib	SENP8 block-1	UBC13 inh	SENP7 inh	SENP8 block-2	SENP8 conf	SENP6 confirm	SENP7 conf	Casp3 select	SENP luc ctr
CNc1nc(OC)nc(N(C#N)CN2C(=O)c3ccccc3S2(=O)=O)n1	-5	-4	11	1	2	7	.	.	.	.	.
O=C1/C(=C\c2ccco2)SC(=S)N1c1ccccc1	-2	1	16	-5	-2	-9	.	.	.	.	.
CC(/C=N/NC(=O)c1ccccc1F)=C\c1ccccc1	58*	8	2	-9	43	28	48	41	70*	52*	54*
C/C(=N\OC(=O)c1ccc(F)cc1)c1nccs1	74*	7	9	-6	84*	35	22	25	50*	56*	21
CCCCCC(=O)Nc1ccc2oc(-c3cncc(Br)c3)nc2c1	-14	-10	-284	7	101*	-2	3	1	-1	10	0
Nc1ccc(CCc2nc3ccccc3o2)cc1	20	-3	-8	-5	3	15	.	.	.	.	.
Cc1cc(C)n(CC(O)Cn2c3ccc(Cl)cc3c3cc(Cl)ccc32)c(=O)n1 (centres undefined)	-9	3	4	8	95*	-7	2	4	7	-2	2
O=C(Nc1ccccc1C(=O)O)c1ccc2ccccc2n1	54*	2	-20	-13	26	35	65*	60*	83*	81*	49
Fc1ccc(-c2nnc(-c3ccc(Cl)cc3)o2)cc1	24	7	-2	-15	56*	-7	20	21	39	41	10
Cc1ccc(-c2nc3ccc([N+](=O)[O-])cc3[nH]2)cc1	76*	9	-2	-5	73*	66*	11	77*	96*	64*	50
COc1ccc2c(c1)CC/C2=N\OC(=O)c1cccc(C)c1	86*	18	-7	11	84*	72*	-3	6	6	9	8
CCCN(Cc1cc(=O)[nH]c2ccccc12)C(=O)CC	98*	-5	-29	-11	4	-7	5	3	-6	-4	-10
COc1cnc(-c2ccccn2)nc1Sc1cccc(Cl)c1	-7	23	8	3	-7	-5	.	.	.	.	.
Cc1nc(/C(N)=N/OC(=O)c2ccc(Cl)cc2)c(C(F)(F)F)o1	69*	-10	11	-7	82*	58*	74*	70*	94*	88*	78*

Assay outcomes from PubChem.
